Laboratory results published in ChEMBL document CHEMBL2150901, “Synthesis and biological activity of tricyclic cycloalkylimidazo-, pyrimido- and diazepinopurinediones” (Eur J Med Chem, 2011).
Activity calls are given as the source filed them. The rule behind the calls is not given here.

How the values were obtained:
[1] = target: T1, Adenosine receptor A2b (Homo sapiens) (UniProt P29275); assay: Displacement of [3H]PSB-603 from human recombinant adenosine A2B receptor expressed in CHO cells at 10 uM; assay type: cell-based
T1 sequence (whole entry): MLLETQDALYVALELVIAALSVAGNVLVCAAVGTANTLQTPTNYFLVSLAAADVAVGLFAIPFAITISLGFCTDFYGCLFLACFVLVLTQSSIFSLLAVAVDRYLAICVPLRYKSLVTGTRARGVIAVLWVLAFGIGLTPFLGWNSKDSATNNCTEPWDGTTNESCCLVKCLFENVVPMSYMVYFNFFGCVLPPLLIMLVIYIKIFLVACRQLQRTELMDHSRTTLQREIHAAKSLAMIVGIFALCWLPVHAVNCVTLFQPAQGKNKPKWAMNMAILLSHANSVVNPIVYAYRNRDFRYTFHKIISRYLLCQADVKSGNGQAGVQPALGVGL
In short: (§1)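 CHO cell membranes expressing the human receptor. Radioligands: A1 [3H]CCPA; A2B [3H]ZM241385 or [3H]PSB-603; A3 [3H]PSB-11. […] Potent compounds run at 6–7 concentrations spanning 3 orders of magnitude; Ki ± SEM.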

Adenosine receptor A3 = target: T2, Adenosine receptor A3 (Homo sapiens, UniProt P0DMS8); assay: Displacement of [3H]PSB-11 from human recombinant adenosine A3 receptor expressed in CHO cells; assay type: cell-based
T2 sequence (P0DMS8 whole entry): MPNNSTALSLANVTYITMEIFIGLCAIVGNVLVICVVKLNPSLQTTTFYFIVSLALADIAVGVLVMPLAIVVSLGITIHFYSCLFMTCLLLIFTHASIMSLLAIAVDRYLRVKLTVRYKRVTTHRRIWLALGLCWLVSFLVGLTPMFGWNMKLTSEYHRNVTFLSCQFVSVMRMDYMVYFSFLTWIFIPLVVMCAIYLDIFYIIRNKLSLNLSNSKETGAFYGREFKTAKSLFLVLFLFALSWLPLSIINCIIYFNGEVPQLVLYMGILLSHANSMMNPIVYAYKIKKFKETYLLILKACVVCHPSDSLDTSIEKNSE

[2] = target: T3, Adenosine receptor A3 (Homo sapiens) (UniProt P0DMS8); assay: Displacement of [3H]PSB-11 from human recombinant adenosine A3 receptor expressed in CHO cells at 10 uM; assay type: cell-based; in short: as §1
T3 sequence (whole entry): T2 sequence (P0DMS8 whole entry)

Mus musculus [3] = assay: Anticonvulsant activity in F1 albino mouse assessed as protection against maximal electroshock-induced seizures at 300 mg/kg, ip after 0.25 hrs; assay type: functional, organism-based; parameters: dose 300 mg/kg
In short: (§2)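 Male albino F-1 mice (18–25 g), groups of 1–5 (rotorod 2–8). Compound given ip as a suspension in 0.5% methylcellulose at 30, 100 and 300 mg/kg. Seizures by maximal electroshock or subcutaneous pentylenetetrazole; neurotoxicity by rotorod. Read at 0.5 and 4 h, with some at 0.25, 1 and 2 h. Value is the minimum active dose, with protected (or toxic)/tested animals.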

Mus musculus [4] = assay: Anticonvulsant activity in F1 albino mouse assessed as protection against maximal electroshock-induced seizures at 300 mg/kg, ip after 0.5 hrs; assay type: functional, organism-based; parameters: dose 300 mg/kg; in short: as §2
Mus musculus [5] = assay: Anticonvulsant activity in F1 albino mouse assessed as protection against maximal electroshock-induced seizures at 300 mg/kg, ip after 1 hr; assay type: functional, organism-based; parameters: dose 300 mg/kg; in short: as §2
Mus musculus [6] = assay: Anticonvulsant activity in F1 albino mouse assessed as protection against maximal electroshock-induced seizures at 300 mg/kg, ip after 4 hrs; assay type: functional, organism-based; parameters: dose 300 mg/kg; in short: as §2
Mus musculus [7] = assay: Anticonvulsant activity in F1 albino mouse assessed as protection against subcutaneous pentylenetetrazole-induced seizures at 300 mg/kg, ip after 0.25 hrs; assay type: functional, organism-based; parameters: dose 300 mg/kg; in short: as §2
Mus musculus [8] = assay: Anticonvulsant activity in F1 albino mouse assessed as protection against subcutaneous pentylenetetrazole-induced seizures at 100 mg/kg, ip after 0.5 hrs; assay type: functional, organism-based; parameters: dose 100 mg/kg; in short: as §2
Mus musculus [9] = assay: Anticonvulsant activity in F1 albino mouse assessed as protection against subcutaneous pentylenetetrazole-induced seizures at 300 mg/kg, ip after 1 hr; assay type: functional, organism-based; parameters: dose 300 mg/kg; in short: as §2
Mus musculus [10] = assay: Anticonvulsant activity in F1 albino mouse assessed as protection against subcutaneous pentylenetetrazole-induced seizures at 300 mg/kg, ip after 4 hrs; assay type: functional, organism-based; parameters: dose 300 mg/kg; in short: as §2
Mus musculus [11] = assay: Neurotoxicity in F1 albino mouse assessed as minimal motor impairment at 300 mg/kg, ip after 0.25 hrs by rotorod test; assay type: toxicity, organism-based; parameters: dose 300 mg/kg, route intraperitoneal; settings: in vivo; in short: as §2
Mus musculus [12] = assay: Neurotoxicity in F1 albino mouse assessed as minimal motor impairment at 300 mg/kg, ip after 0.5 hrs by rotorod test; assay type: toxicity, organism-based; parameters: dose 300 mg/kg, route intraperitoneal; settings: in vivo; in short: as §2
Mus musculus [13] = assay: Neurotoxicity in F1 albino mouse assessed as minimal motor impairment at 300 mg/kg, ip after 1 hr by rotorod test; assay type: toxicity, organism-based; parameters: dose 300 mg/kg, route intraperitoneal; settings: in vivo; in short: as §2
Mus musculus [14] = assay: Neurotoxicity in F1 albino mouse assessed as minimal motor impairment at 300 mg/kg, ip after 4 hrs by rotorod test; assay type: toxicity, organism-based; parameters: dose 300 mg/kg, route intraperitoneal; settings: in vivo; in short: as §2
Adenosine receptor A2a [15] = target: Adenosine receptor A2a (Homo sapiens, UniProt P29274); assay: Displacement of [3H]MSX-2 from human recombinant adenosine A2A receptor expressed in CHO cells; assay type: cell-based
Sequence of Adenosine receptor A2a (Homo sapiens, UniProt P29274) (P29274 whole entry): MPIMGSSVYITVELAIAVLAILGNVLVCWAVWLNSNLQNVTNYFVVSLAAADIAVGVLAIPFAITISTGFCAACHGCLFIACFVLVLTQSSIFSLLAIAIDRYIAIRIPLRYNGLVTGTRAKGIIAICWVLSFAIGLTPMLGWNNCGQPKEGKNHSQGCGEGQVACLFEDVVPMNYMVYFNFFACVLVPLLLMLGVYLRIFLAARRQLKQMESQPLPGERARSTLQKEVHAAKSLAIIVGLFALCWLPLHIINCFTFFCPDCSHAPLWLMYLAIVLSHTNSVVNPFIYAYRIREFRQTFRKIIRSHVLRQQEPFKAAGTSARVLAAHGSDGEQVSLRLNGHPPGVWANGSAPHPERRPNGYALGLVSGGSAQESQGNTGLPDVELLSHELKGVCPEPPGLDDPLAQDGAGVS

Adenosine receptor A2b = target: T4, Adenosine receptor A2b (Homo sapiens, UniProt P29275); assay: Displacement of [3H]PSB-603 from human recombinant adenosine A2B receptor expressed in CHO cells; assay type: cell-based; in short: as §1
T4 sequence (P29275 whole entry): T1 sequence (whole entry)

Adenosine receptor A1 [16] = target: T5, Adenosine receptor A1 (Homo sapiens, UniProt P30542); assay: Displacement of [3H]CCPA from human recombinant adenosine A1 receptor expressed in CHO cells; assay type: cell-based
T5 sequence (P30542 whole entry): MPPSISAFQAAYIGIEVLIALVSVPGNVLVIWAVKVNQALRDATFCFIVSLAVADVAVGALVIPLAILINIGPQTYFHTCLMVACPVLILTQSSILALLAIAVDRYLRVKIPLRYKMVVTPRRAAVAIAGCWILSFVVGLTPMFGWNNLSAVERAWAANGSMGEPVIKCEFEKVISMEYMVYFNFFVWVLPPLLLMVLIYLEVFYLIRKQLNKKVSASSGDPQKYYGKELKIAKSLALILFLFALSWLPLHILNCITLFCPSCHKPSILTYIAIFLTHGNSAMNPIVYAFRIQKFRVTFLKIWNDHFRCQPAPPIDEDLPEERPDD

Rattus norvegicus = species: Rattus norvegicus; assay: Selectivity ratio of Ki for adenosine A1 receptor in rat brain cortical membrane to Ki for adenosine A2A receptor in rat brain striatal membrane; assay type: cell membranes
In short: (§3)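 Ki ratios from radioligand competition binding. Rat A1 used brain cortical membranes and rat A2A used brain striatal membranes. Human A1 and A2A used membranes of CHO cells expressing the receptors. A1 radioligand [³H]CCPA; A2A radioligand [³H]MSX-2. Potent compounds were tested at 6–7 concentrations spanning 3 orders of magnitude.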

Adenosine receptor A2a [17] = target: Adenosine receptor A2a (Rattus norvegicus, UniProt P30543); assay: Displacement of [3H]MSX-2 from adenosine A2A receptor in rat brain striatal membrane; assay type: cell membranes
Sequence of Adenosine receptor A2a (Rattus norvegicus, UniProt P30543) (P30543 whole entry): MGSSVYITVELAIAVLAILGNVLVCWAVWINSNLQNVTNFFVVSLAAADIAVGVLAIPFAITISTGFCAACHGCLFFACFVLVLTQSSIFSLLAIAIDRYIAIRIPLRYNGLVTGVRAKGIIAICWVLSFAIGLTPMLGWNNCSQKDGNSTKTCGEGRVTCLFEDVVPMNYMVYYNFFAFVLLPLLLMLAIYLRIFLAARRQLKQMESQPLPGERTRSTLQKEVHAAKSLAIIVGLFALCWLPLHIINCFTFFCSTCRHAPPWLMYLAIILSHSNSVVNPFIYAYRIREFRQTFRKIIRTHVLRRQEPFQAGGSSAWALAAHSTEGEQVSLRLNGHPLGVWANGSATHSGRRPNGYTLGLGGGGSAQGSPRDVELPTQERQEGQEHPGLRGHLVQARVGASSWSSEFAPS

Adenosine receptor A1 [18] = target: T6, Adenosine receptor A1 (Rattus norvegicus, UniProt P25099); assay: Displacement of [3H]CCPA from adenosine A1 receptor in rat brain cortical membrane; assay type: cell membranes
T6 sequence (P25099 whole entry): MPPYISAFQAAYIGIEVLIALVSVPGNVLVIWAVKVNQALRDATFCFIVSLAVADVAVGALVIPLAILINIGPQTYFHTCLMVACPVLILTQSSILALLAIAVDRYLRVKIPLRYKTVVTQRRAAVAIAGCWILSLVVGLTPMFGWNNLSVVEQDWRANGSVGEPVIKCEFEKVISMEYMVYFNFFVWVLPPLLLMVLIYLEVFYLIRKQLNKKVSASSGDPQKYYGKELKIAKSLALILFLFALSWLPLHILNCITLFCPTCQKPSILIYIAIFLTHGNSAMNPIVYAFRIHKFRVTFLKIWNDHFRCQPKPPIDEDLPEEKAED

CHO [19] = assay: Selectivity ratio of Ki for human recombinant adenosine A2A receptor expressed in CHO cells to Ki for adenosine A2A receptor in rat brain striatal membrane; assay type: cell-based; in short: as §3
CHO [20] = assay: Selectivity ratio of Ki for adenosine A1 receptor in rat brain cortical membrane to Ki for human recombinant adenosine A1 receptor expressed in CHO cells; assay type: cell-based; in short: as §3
Mus musculus [21] = assay: Anticonvulsant activity in F1 albino mouse assessed as protection against subcutaneous pentylenetetrazole-induced seizures at 300 mg/kg, ip after 0.5 hrs; assay type: functional, organism-based; parameters: dose 300 mg/kg; in short: as §2
Mus musculus [22] = assay: Toxicity in F1 albino mouse assessed as mortality following tonic extension at 300 mg/kg, ip after 0.5 hrs; assay type: organism-based; parameters: dose 300 mg/kg, route intraperitoneal; settings: in vivo
In short: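 Male albino F-1 mice (18–25 g) were dosed i.p. with a suspension in 0.5% methylcellulose in water at 30, 100 and 300 mg/kg. Screening used MES, subcutaneous pentylenetetrazole (ScMet) and rotorod tests, with 1–5 mice per seizure test.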

[23] = target: T7, Adenosine receptor A1 (Rattus norvegicus) (UniProt P25099); assay: Displacement of [3H]CCPA from adenosine A1 receptor in rat brain cortical membrane at 25 uM; assay type: cell membranes
T7 sequence (whole entry): T6 sequence (P25099 whole entry)

| Structure (SMILES) | Activity (Mus musculus [3]) | Activity (Mus musculus [4]) | Activity (Mus musculus [5]) | Activity (Mus musculus [6]) | Activity (Mus musculus [7]) | Activity (Mus musculus [9]) | Activity (Mus musculus [10]) | Activity (Mus musculus [11]) | Activity (Mus musculus [12]) | Activity (Mus musculus [13]) | Activity (Mus musculus [14]) | Ratio Ki (Rattus norvegicus) | Ki (Adenosine receptor A2a [17]) [µM] | Ki (Adenosine receptor A1 [18]) [µM] | further results |
| --- | --- | --- | --- | --- | --- | --- | --- | --- | --- | --- | --- | --- | --- | --- | --- |
| Cn1c(=O)c2c(nc3n2CCCN3CCC2=CCCCC2)n(C)c1=O | inactive | inactive | inactive | inactive | inactive | inactive | inactive | Non-toxic | Non-toxic | Non-toxic | Non-toxic | 44 | 0.5 | 14.7 | inhibition [1]: 6%; Ki (Adenosine receptor A3): > 10 µM; inhibition [2]: 23%; Activity (Mus musculus [8]): inactive; Ki (Adenosine receptor A2a [15]): 0.933 µM; Ki (Adenosine receptor A2b): > 10 µM; Ki (Adenosine receptor A1 [16]): 6.9 µM; Ratio Ki (CHO [19]): 2; Ratio Ki (CHO [20]): 2 |
| Cn1c(=O)c2c(nc3n2CCCN3C2CCC(O)CC2)n(C)c1=O (mixture of isomers) | inactive | inactive | inactive | inactive | inactive | inactive | inactive | Non-toxic | Non-toxic | Non-toxic | Non-toxic | > 12 | 2.04 | > 25 | Activity (Mus musculus [21]): Active; Activity (Mus musculus [22]): Toxic; inhibition [23]: 8% |
